# PABP polyA inh – PABP-poly(A) binding inhibition | P11940 | PABP-poly(A) RNA binding, fluorescence polarization | inhibition, % at 35 µM | 290,000 tested, 1% active;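 note: calls also rest on retests at 20 µM and on dose response follow-up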
# Target sequence (P11940 whole entry, looked up): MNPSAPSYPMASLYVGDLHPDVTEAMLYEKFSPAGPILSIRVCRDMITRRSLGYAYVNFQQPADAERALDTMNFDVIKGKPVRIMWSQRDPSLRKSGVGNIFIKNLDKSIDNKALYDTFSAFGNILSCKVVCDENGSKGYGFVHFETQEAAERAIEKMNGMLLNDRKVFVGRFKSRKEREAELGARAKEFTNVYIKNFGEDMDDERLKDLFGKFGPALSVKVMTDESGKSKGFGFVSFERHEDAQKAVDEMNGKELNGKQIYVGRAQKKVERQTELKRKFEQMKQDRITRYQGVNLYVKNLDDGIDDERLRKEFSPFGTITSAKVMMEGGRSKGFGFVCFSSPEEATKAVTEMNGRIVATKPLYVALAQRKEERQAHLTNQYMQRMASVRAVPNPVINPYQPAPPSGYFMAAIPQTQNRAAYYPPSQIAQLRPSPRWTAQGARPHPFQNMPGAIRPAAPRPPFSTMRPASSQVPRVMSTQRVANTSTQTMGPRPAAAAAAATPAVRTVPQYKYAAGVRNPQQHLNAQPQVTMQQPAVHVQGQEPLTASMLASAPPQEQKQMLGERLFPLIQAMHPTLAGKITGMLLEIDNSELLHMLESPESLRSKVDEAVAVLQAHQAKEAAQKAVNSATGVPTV
# PABP1 MLLE inh – blocks PAM2 peptide binding to the PABP1 MLLE domain; GST-MLLE / FITC-PAM2 fluorescence polarization; P11940; 360,000 tested, 0.36% active; inhibition, % at 20 µM; in the data active = inhibition above about 35%, passing the limit was not always enough
# FID counter – displaces DNA intercalator in HCV helicase counter-screen | inhibition, % at 7.9 µM | DNA fluorescent intercalator displacement, fluorescence | 290,000 tested, 0.17% active; in the data active = inhibition above about 37%;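 note: higher means more ethidium bromide displaced from hairpin DNA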
# eIF4H FP inh – inhibitors of RNA binding by human eIF4H; eIF4H fluorescence polarization binding assay; 290,000 tested, 0.94% active; AID 2012; inhibition, % at 35 µM;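 note: calls also rest on retests at 20 µM and on dose response follow-up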
# HCV NS3 hel inh – inhibitors of Hepatitis C virus NS3 helicase | NS3 helicase DNA unwinding, Cy5 molecular beacon fluorescence | 290,000 tested, 0.56% active | inhibition, % at 10.9 µM;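 active = inhibition above the mean of all tested compounds plus 3 SD, set per campaign, cut at about 35% in these data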
#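 System: HCV NS3 helicase fragment; control set: DMSO and thioflavine S; technique: Cy5 fluorescence at 0 and 60 min, beacon hairpin quenching; reagent: beacon DNA duplex substrate plus ATP; replicates: singlicate; schedule: 1 h reaction at 25 °C, ATP-initiated; medium: MOPS buffer pH 6.5 with MgCl2, DTT, Tween20, BSA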
# HCV core dimer – blocks dimerization of HCV core protein; 300,000 tested, 0.33% active; inhibition, % at 5 µM; TR-FRET GST/Flag-core106 dimerization, 1536-well;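 active = inhibition above the mean of all tested compounds plus 3 SD, set per screening campaign, cut at about 45% in these data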
#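 Assay system: Tagged HCV core106 pair (GST and Flag) | Buffer or medium: KF-containing HEPES buffer, pH 7.45, DTT, CHAPS, BSA | Also added: Eu donor and XL665 acceptor anti-tag antibodies | Dosing: One concentration, 5 µM, in 0.5% DMSO | Timing: 4 h at 22.5 °C | Technique: TR-FRET 671 and 617 nm emission | Repeats: Singlicate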
# A number is an active result; - = inactive; ? = inconclusive; . = no result given; + = active, no number. This is a sample that favours compounds with a hit; in the whole collection about 2% have one here. Unless noted, the rule behind the calls is not given here.
SMILES,PABP polyA inh,PABP1 MLLE inh,FID counter,eIF4H FP inh,HCV NS3 hel inh,HCV core dimer
N#Cc1ccsc1NC(=O)COC(=O)c1ccc2ccccc2c1,3.5,-,-,-,-,-
Cc1n[nH]c(=O)n1-c1cccc(C(F)(F)F)c1,-,-,-,-,-,-
Cc1cn(CC(=O)NCCc2ccccn2)c(=O)[nH]c1=O,.,-,.,.,.,.
CCN(CC)CCCN(C(=O)c1ccc(OC)cc1)c1nc(-c2ccc(OC)cc2)cs1,-,-,44.1,-,-,-
Cc1ccc(CNC(=O)CN(C)S(=O)(=O)c2ccc3c(c2)n(C)c(=O)c(=O)n3C)cc1,-,-,-,-,-,-
CC(C)(C)c1ccc(/C=C2\Oc3cc(O)ccc3C2=O)cc1,-,-,-,-,-,-
Cc1cccc(N2C(=O)CC(Sc3ccccc3C(=O)O)C2=O)c1 (centres undefined),-,-,-,-,-,-
CCOC(=O)c1ccc(NC(=O)[C@@H]2CCC(=O)N2C2OC(=O)c3c2ccc(OC)c3OC)cc1 (some centres undefined),.,-,.,.,.,.
CN(C)CCNS(=O)(=O)c1ccc(N2CCN(c3ccc(F)cc3)CC2)c([N+](=O)[O-])c1,-,-,38,-,-,-
Cc1ccc[n+](-c2[nH]c(=O)sc2/C=N/NC(=O)c2ccccc2[O-])c1,-,48,-,-,-,-
c1cc(-c2ccc3nncn3c2)ccc1CN1CCOCC1,.,-,.,.,.,.
COC(=O)c1[nH]c2ccccc2c1NC(=O)/C=C/c1ccc2c(c1)OCO2,120,-,-,-,-,-
COc1ccccc1-n1cc(-c2ccc([N+](=O)[O-])cc2)[nH]c1=S,-,39,-,-,-,-
CC(C)OC(=O)c1c2nc3ccccc3nc2n2c1[nH]c(=O)c1ccccc12,68,.,-,53,-,-
CNc1ncnc2c1ncn2[C@H]1CN(Cc2ccc3c(c2)OCO3)C[C@@H](CO)O1,.,-,.,.,.,.
CCOC(=O)c1cc(C(=O)c2ccccc2O)cn2c(=O)c3c(C)c(C)sc3nc12,-,.,-,73,-,-
Cc1ccc[n+](-c2[nH]c(=O)sc2/C=N/N=C(\[O-])c2cccnc2)c1,-,-,-,-,-,-
NC(=O)NC(=O)CC1S/C(=N/N=C/c2ccccc2)NC1=O (centres undefined),-,-,-,-,-,-
N#Cc1c(SCC(=O)Nc2nncs2)sc2c(O)cc(=O)[nH]c12,80,-,-,101,-,-
CCOc1ccc(C(=O)Nc2ccc3[nH]ncc3c2)cc1,-,-,-,-,-,-
COC(=O)c1cc([N+](=O)[O-])c(C)c(C)n1,.,-,.,.,.,.
CC(=O)Nc1ccc2[nH]c3ccccc3c2c1,73,-,-,99,-,-
Cc1c(CCC(=O)NCCCCCC(=O)O)c(=O)oc2cc3occ(-c4ccccc4)c3cc12,49.2,-,-,72.1,-,.
CC(C)(C)c1ccc(C(=O)N/C(=C\c2ccco2)C(=O)O)cc1,-,-,-,-,-,-
COc1ccc(NC(=O)CN(C)C(=O)c2cc3c(s2)CCCCC3)cc1,-,-,-,-,-,-
SMILES,PABP polyA inh,PABP1 MLLE inh,FID counter,eIF4H FP inh,HCV NS3 hel inh,HCV core dimer
O=c1cc(-c2ccccc2)nc(SCc2ccc(F)cc2)[nH]1,-,-,-,+,-,-
CC1(C(=O)Nc2ccc(Cl)cc2)Cc2c(-c3ccc(C(N)=O)cc3)ccnc2O1 (centres undefined),.,-,.,.,.,.
O=c1c2c(nc3cc(-c4ccc(Cl)cc4)[nH]n13)CCS2,0.7,-,-,?,-,-
CN(c1ccccc1C(=O)NCc1ccco1)S(C)(=O)=O,32,-,-,55,-,-
Cn1ccsc1=NC(=O)c1ccc([N+](=O)[O-])o1,45,-,-,80,-,-
O=C(CN1c2ccccc2S(=O)(=O)c2ccccc21)Nc1ccccc1F,-,-,-,-,-,-
CC1(Oc2cccc(F)c2)CCN(Cc2ccc(-c3ccccc3)o2)C1 (centres undefined),.,-,.,.,.,.
CC1(c2ccc3noc(-c4ccc(F)cc4)c3c2)OCCO1,-,68,-,-,-,-
CCCn1c(C)cc(C(=O)COc2ccc(C)nc2[N+](=O)[O-])c1C,8.6,-,-,69.0,-,-
CSc1nsc(SCC(=O)NCc2ccc(C)cc2)n1,-,-,-,-,-,.
CC(=O)Oc1c(-c2ccc(Br)o2)oc2ccccc2c1=O,-,-,-,-,-,-
O=C(NNc1ccc(Cl)cc1)c1sccc1Cl,-,42,-,-,-,-
CC[n+]1ccc2cc(OC)c(OC)cc2c1Cc1ccc(OC)c(OC)c1,57,-,-,-,-,-
NS(=O)(=O)c1ccc(-c2ccc(/C=C3\NC(=S)NC3=O)o2)cc1,-,-,-,78.8,-,-
O=C(Nc1cccc(Br)c1)c1cccc(OC(=S)N2CCOCC2)c1,-,-,-,-,-,-
CCN1CCc2nc3sc(C(=O)N4CCc5ccccc5C4)c(N)c3cc2C1,89,-,-,98,-,-
CCOc1ccccc1NC(=S)NNS(=O)(=O)c1c(C)cc(C)cc1C,-,41,-,-,-,-
COc1cccc(C=O)c1OCCCOc1cccc2cccnc12,-,-,-,-,-,-
CC(=O)Oc1ccc(C(=O)[C@H]2[C@H]3C(=O)N(c4ccc(C)cc4)C(=O)[C@H]3[C@@H]3C=CC=NN32)cc1,-,-,-,-,-,-
CC/C=C(\NC(C)=O)c1ccccc1,.,-,.,.,.,.
O=C(NCc1ccco1)C1Cc2ccccc2CN1S(=O)(=O)c1ccccc1F (centres undefined),.,-,-,.,-,55
COC(=O)C1CCN(CC(=O)Nc2sc3c(c2C#N)CCC3)CC1,-,-,-,-,-,-
O=S1(=O)C=C[C@H](COCc2ccccc2)N1,.,-,.,.,.,.
COc1c(/C=N/NC(=O)c2ccccc2O)c(CCN(C)C(C)=O)cc2c1OCO2,-,-,-,-,-,-

# Compound activity deposited in PubChem BioAssay by several laboratories.
